Source: PubChem (several laboratories)
Sampled rows, rich in hits. Any-hit rate of the full collection: about 9.2%.
Lmaj promast = Leishmania major promastigote growth inhibition, primary screen | inhibition, % at 10 µM | Leishmania major promastigotes, resazurin fluorescence viability | AID 1063, 2008 | 200,000 compounds, 9% hits; in the data active = inhibition above about 50%;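 note: promastigotes grown with compound for 44 hours at 28 °C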
bCat KO growth = primary screen for growth suppressors in beta-catenin knockout HCT116 cells (colon tumor, human); HCT116 beta-catenin knockout viability, CellTiter-Glo, 60 h; stronger effect = lower value; viability, % at 10 µM; 140,000 compounds, 1.5% hits; AID 818, 2007;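 active = viability at or under a set limit, the compound median less 4 SD, cut at about 6% in these data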;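 note: 0% = Hyamine 1622 control at 20 µM and 100% = untreated cell control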
Autophagy mod = autophagy modulators in MEF cells, primary screen, imaging, high-content, MEF GFP-LC3; 190,000 compounds, 0.98% hits; AID 463193, 2010; calls only at 10 µM (by protocol); MEF GFP-LC3 puncta imaging; test concentration mostly 10 µM;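 active = percentage of spot-positive cells more than 3 SD above its plate mean, without a fluorescence outlier flag or 80% toxicity; inconclusive = no clear call, values can overlap the other calls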;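 note: spot-positive cell cutoff set from DMSO-treated cells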
PTEN del growth = growth suppression of PTEN-null HCT116, primary screen, cell-based, CellTiter-Glo | viability, % at 10 µM | 140,000 compounds, 1.2% hits | HCT116 PTEN-null viability, 60 h; stronger effect = lower value;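 active = viability at or below a set limit, 4 SD under the median of all tested compounds, cut at about 3.7% in these data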;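 note: PTEN knockout HCT116 line with beta catenin targeted HCT116 as companion control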
Dynein transport = inhibitors of GR-EGFP nuclear translocation, primary screen, dynein cargo transport inhibitor project, imaging, high-content, 3617.4 mouse cells | z-score, hits read low | 220,000 compounds, 0.47% hits | test concentration mostly 20 µM; stimulated with dexamethasone, 1 µM; stronger effect = lower value;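 active = plate z-score of nuclear minus cytoplasmic receptor signal below a set negative limit, without overly bright fluorescence or cell loss, cut at about -3.5 in these data, passing the limit was not always enough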;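 note: z-score of nuclear minus cytoplasmic ring GR-EGFP intensity difference per well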
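Also added: dexamethasone, 1.0 µM final. Medium: tet-free, stripped-serum medium. Detection: fixed, Hoechst-stained cells imaged at 10x for EGFP. Read-out: nuclear-to-cytoplasmic GR-EGFP distribution per well. Times: induction 48 h, compound 1 h, agonist 30 min.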
Dynein confirm = dynein cargo transport inhibitors, GR-EGFP translocation, confirmation, imaging, high-content imaging, GR-EGFP cells. shares compounds with Dynein transport. 3617.4 GR-EGFP nuclear translocation imaging, dexamethasone-induced. calls only at 20 µM. 1,000 compounds, 69% hits. AID 463116, 2010;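 active = inhibition of receptor movement into the nucleus at or above a set limit in both runs, with normal cell brightness and cell count; inconclusive = limit reached in only one run, brightness and count normal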;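 note: dexamethasone at 1 µM final in well for 30 min; nuclear minus cytoplasmic GR-EGFP mean intensity difference in channel 2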
The depositor's hits bear a star; i = inactive; ? = inconclusive; . = not tested or not shown; + = active, no number.

SMILES	Lmaj promast	bCat KO growth	Autophagy mod	PTEN del growth	Dynein transport	Dynein confirm
N#CC1=C(N)C2=CCCC[C@H]2[C@H](c2ccccc2)C1(C#N)C#N	31	79	i	88	-0.46	.
COc1ccc(C2CC(c3ccc(Br)cc3)Nc3nc(N)nn32)cc1 (stereo not drawn)	9	83	i	73	-0.34	.
COc1ccc(C(C(=O)NCC2CCCO2)N(C(=O)CNC(=O)c2cccs2)c2ccccc2C)cc1OC (stereo not drawn)	-5	.	i	.	0.41	.
Nc1cccc2c1C(=O)N(C(=O)/C=C/c1cccc(F)c1)C2=O	-7	.	i	.	-4.3*	+
N#CC(C#N)=Cc1cc2ccccc2nc1N1CCCCC1	82*	81	i	61	-4.4*	?
CCOC(=O)c1cccnc1NC(=O)c1ccccc1	-9	104	i	105	-1.4	.
CC(/C=C/c1ccc2c(c1)OCO2)=N/NC(=O)c1cccnc1	-3	84	i	90	-0.38	.
O=C(NC1CCCC1)C(c1ccc(Cl)cc1)N(Cc1ccc(F)cc1)C(=O)CCl (stereo not drawn)	100*	92	i	91	-5.3*	+
CCOc1ccc(CN(C)C(=O)CCl)cc1	35	.	i	.	-5.6*	+
CCC(=O)OCCNc1cc(Sc2nccn2C)c2nonc2c1[N+](=O)[O-]	85*	1.6*	i	1.7*	-4.8*	?
COc1cc(NC(=O)Cn2ncc(Cl)c(Cl)c2=O)c(C)cc1[N+](=O)[O-]	89*	.	+	.	-3.8*	+
COc1ccc(-c2cc(C(F)(F)F)nc(S(=O)(=O)CCCC(=O)Nc3cccc(O)c3)n2)cc1OC	4	.	i	.	-5.6*	+
COc1ccc(C(=O)/C=C/C(=O)N(CC(=O)NC2CCCCC2)CC2CCCO2)c(O)c1 (stereo not drawn)	12	.	+	.	-4.7	+
O=C(Nc1ccc(N2CCOCC2)cc1)C1CCCN(S(=O)(=O)c2cccc(C(F)(F)F)c2)C1 (stereo not drawn)	-3	76	i	71	2	.
Cc1ccccc1-c1nnn(CC(=O)Nc2ccc3c(c2)OCCO3)n1	2	.	i	.	-0.67	.
CCOCCCNC1=C(Cl)C(=O)c2ccccc2C1=O	.	.	.	.	-5.3*	+
Cc1c(N=C2C=CC(=O)c3ccccc32)c(=O)n(-c2ccccc2)n1C	101*	.	i	.	-4.7*	+
CCOC(=O)NC(=O)CSc1ccc(C)cc1C	3	.	i	.	-0.89	.
COc1ccc(CN(Cc2cccn2C)S(=O)(=O)c2cccc(C(F)(F)F)c2)cc1	.	.	.	.	-1.1	.
CC(C)(C)NC(=S)N/N=C\c1ccc(-c2ccc([N+](=O)[O-])cc2)o1	.	.	.	.	-6	i
COc1ccnc(Oc2ccccc2)c1C(=O)N/C=N/OCc1ccccc1F	17	.	i	.	1.8	.
CN(C)C=Nc1nonc1-c1ccccc1	.	.	.	.	-0.35	.
Clc1ncnc2scc(-c3ccc(Br)cc3)c12	94*	90	i	90	-4.5*	+
COc1cccc(/C(O)=C/c2nc3ccc(C(=O)NCCc4ccc(Cl)cc4)cc3[nH]c2=O)c1	2	1.5*	+	1.2*	-6.8	+
Cc1ccccc1NS(=O)(=O)c1ccc(C)c(NS(C)(=O)=O)c1C	-3	.	i	.	-1.3	.
SMILES	Lmaj promast	bCat KO growth	Autophagy mod	PTEN del growth	Dynein transport	Dynein confirm
CC(=O)Nc1cccc(C(=O)/C=C/c2ccc(F)cc2)c1	100*	.	i	.	-3.9*	+
COc1c(Cl)cc(Cl)cc1C(=O)Nc1ccc(C(=O)O)cc1	-1	98	i	89	-0.34	.
O=C(COc1cccc2cccnc12)Nc1nccs1	8	101	i	110	0.077	.
COc1ccc(-c2[nH]ncc2CN2CCC(N3CCSCC3)CC2)cc1F	-5	.	i	.	-1.4	.
O=C(CN1C(=O)CCC1=O)Nc1nc(-c2ccc(Oc3ccccc3)cc2)cs1	-2	89	i	89	0.74	.
CCOC(=O)c1c(/N=C/N(C)C)sc(C)c1C	3	.	i	.	0.78	.
CNCc1ccccc1Sc1cc(O)ccc1O	0	75	i	69	-4*	+
CCOC(=O)/C(C#N)=C1\CC2CCC1(C)C2(C)C (stereo not drawn)	-3	.	i	.	0.039	.
COc1cc2c(cc1OC)C(SC)=NC1(CCCC1)C2	44	.	i	.	-3.6*	+
COc1ccccc1C(C[N+](=O)[O-])c1c(N)n(C)c(=O)n(C)c1=O (stereo not drawn)	.	.	.	.	-3.5*	?
COc1cc(/C=C/C(=O)c2ccc(F)cc2)cc(OC)c1OC	100*	.	i	.	-4.7*	+
O=C(/C=C/c1ccccn1)c1ccc(Br)cc1O	42	64	i	63	-3.7*	?
O=C(NC(=S)Nc1c(Cl)ccc2nsnc12)c1ccco1	-6	85	i	91	0.23	.
CCN(CC)C(=N)/C(C#N)=N/Nc1ccccc1	.	.	.	.	-0.76	.
Cn1c(=S)oc2ccccc21	.	.	.	.	-0.81	.
CCC1CCCCN1Cc1nc(Cc2ccccc2Cl)no1 (stereo not drawn)	.	.	.	.	0.38	.
COc1ccc(NC(=S)N(CCc2c(C)[nH]c3ccc(C)cc23)Cc2ccco2)cc1	31	57	i	61	-1.3	.
COc1ccccc1NC(=O)C(C)NS(=O)(=O)c1ccc(Cl)cc1 (stereo not drawn)	-3	91	i	103	-0.48	.
CC(NC(=O)CCc1nnc(-c2ccccc2)o1)c1ccccc1 (stereo not drawn)	-4	.	i	.	-0.76	.
COc1cccc(NC(=S)N/N=C2\CC(C)(C)Oc3ccc(O)cc32)c1	4	77	i	63	1.5	.
CCCCOc1ccc(C(=O)N2CCC(C)CC2)cc1	-6	95	i	106	0.11	.
Cn1c(=O)[nH]c(=O)c2c1nc([N+](=O)[O-])n2Cc1ccccc1	.	.	.	.	-4.9*	+
Cc1c(Cl)c([N+](=O)[O-])nn1CC(=O)NC(C)C1CC2CCC1C2 (stereo not drawn)	4	77	i	82	-0.15	.
CCN1CCN(c2ccc(NC(=O)c3ccc([N+](=O)[O-])o3)cc2Cl)CC1	101*	.	i	.	-4.2*	+
